In ChEMBL document CHEMBL3112527, “Quinoline-pyrimidine hybrids: synthesis, antiplasmodial activity, SAR, and mode of action studies” (J Med Chem, 2014):
Values after ≈ are worked out from the molar mass of the structure shown. Active and inactive are the calls of the source. The rule behind the calls is not given here.

Experiments:
Human betaherpesvirus 5 [1] = assay: Antiviral activity against Cytomegalovirus Davis infected in HEL cells assessed as inhibition of virus-induced cytopathicity; format: functional, organism-based
Human alphaherpesvirus 1 [2] = assay: Antiviral activity against HSV-1 KOS infected in HEL cells assessed as inhibition of virus-induced cytopathicity; format: functional, organism-based
Procedure, shortened: (§1)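 Confluent monolayers (HEL, Vero, HeLa or CrFK, as applicable) were inoculated with 100 CCID50 of virus, with 1 CCID50 being the dose that infects 50% of cultures. Infection ran in the presence of varying compound concentrations. Inhibition of virus-induced cytopathicity was scored against infected cultures left untreated.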

[3] = Cytotoxicity against cat CRFK cells assessed as cell viability by MTS assay; format: cell-based, Felis catus
Procedure, shortened: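 CRFK cells were exposed to varying sample concentrations. Cell viability was measured with the colorimetric formazan-based MTS assay, and the 50% cytotoxic concentration (CC50) was derived from it.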

Human alphaherpesvirus 3 = assay: Antiviral activity against Varicella-zoster virus infected in HEL cells assessed as inhibition of virus-induced cytopathicity; format: functional, organism-based
[4] = system: Respiratory syncytial virus; assay: Antiviral activity against Respiratory syncytial virus infected in human HeLa cells assessed as inhibition of virus-induced cytopathicity; format: functional, organism-based; procedure, shortened: as §1
[5] = Aqueous solubility of the compound in PBS buffer at pH 7.4 after 24 hrs by HPLC analysis; format: physicochemical; details: pH 7.4, 24 h
Human alphaherpesvirus 1 [6] = assay: Antiviral activity against thymidine kinase-negative acyclovir-resistant HSV-1 KOS infected in HEL cells assessed as inhibition of virus-induced cytopathicity; format: functional, organism-based
Procedure, shortened: (§2)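 Confluent monolayers in 96-well plates were inoculated with 100 CCID50 of virus in the presence of varying concentrations of compound. Read-out was inhibition of virus-induced cytopathicity, compared with untreated infected cultures. Cytotoxicity was judged microscopically or by MTT viability staining.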

Influenza A virus = assay: Antiviral activity against influenza A virus H1N1 infected in MDCK cells assessed as inhibition of virus-induced cytopathicity; format: functional, organism-based; procedure, shortened: as §2
[7] = Cytotoxicity against human HeLa cells assessed as alteration of cell morphology by microscopic analysis; format: cell-based; details: read-out: MIC
Procedure, shortened: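 Cells (Vero, HEL, MDCK or HeLa) were exposed to a range of sample concentrations. The value reported is the concentration required to cause a microscopically detectable alteration of normal cell morphology.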

Sindbis virus = assay: Antiviral activity against Sindbis virus infected in African green monkey Vero cells assessed as inhibition of virus-induced cytopathicity; format: functional, organism-based
[8] = system: Mammalian orthoreovirus 1; assay: Antiviral activity against Reovirus 1 infected in African green monkey Vero cells assessed as inhibition of virus-induced cytopathicity; format: functional, organism-based; procedure, shortened: as §1
Vaccinia virus = assay: Antiviral activity against Vaccinia virus infected in HEL cells assessed as inhibition of virus-induced cytopathicity; format: functional, organism-based; details: Orthopoxvirus vaccinia; procedure, shortened: as §2
[9] = n-octanol-PBS buffer distribution coefficient, log D of the compound at pH 7.4 after 24 hrs by HPLC analysis; format: physicochemical
Feline coronavirus = assay: Antiviral activity against Feline coronavirus infected in cat CRFK cells assessed as inhibition of virus-induced cytopathicity; format: functional, organism-based; procedure, shortened: as §1
Human alphaherpesvirus 2 = assay: Antiviral activity against HSV-2 G infected in HEL cells assessed as inhibition of virus-induced cytopathicity; format: functional, organism-based; details: strain G; procedure, shortened: as §1
[10] = system: Vesicular stomatitis virus; assay: Antiviral activity against Vesicular stomatitis virus infected in human HeLa cells assessed as inhibition of virus-induced cytopathicity; format: functional, organism-based; procedure, shortened: as §2
[11] = system: Vesicular stomatitis virus; assay: Antiviral activity against Vesicular stomatitis virus infected in HEL cells assessed as inhibition of virus-induced cytopathicity; format: functional, organism-based; procedure, shortened: as §2
Plasmodium falciparum [12] = assay: Antiplasmodial activity against chloroquine-sensitive asexual erythrocytic stage of Plasmodium falciparum D10 assessed as parasite growth inhibition by lactate dehydrogenase assay; format: functional, organism-based
Procedure, shortened: (§3)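 Parasite lactate dehydrogenase assay (modified Makler method). Samples held as 20 mg/mL stocks in DMSO, diluted on test day. Full dose-response: starting at 10 μg/mL, 2-fold serial dilution in complete medium over 10 concentrations down to 0.02 μg/mL. Chloroquine, artesunate and MMV390048 served as references. IC50 from nonlinear dose-response curve fitting; mean of three independent experiments.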

Coxsackievirus B4 [13] = assay: Antiviral activity against Coxsackievirus B4 infected in human HeLa cells assessed as inhibition of virus-induced cytopathicity; format: functional, organism-based; procedure, shortened: as §1
Punta Toro virus = assay: Antiviral activity against Punta Toro virus infected in African green monkey Vero cells assessed as inhibition of virus-induced cytopathicity; format: functional, organism-based; procedure, shortened: as §1
Influenza A virus H3N2 = assay: Antiviral activity against Influenza A virus H3N2 infected in MDCK cells assessed as inhibition of virus-induced cytopathicity; format: functional, organism-based; procedure, shortened: as §2
Coxsackievirus B4 [14] = assay: Antiviral activity against Coxsackievirus B4 infected in African green monkey Vero cells assessed as inhibition of virus-induced cytopathicity; format: functional, organism-based; procedure, shortened: as §1
[15] = Solubility of the compound in octanol at pH 7.4 by HPLC analysis; format: physicochemical
Human betaherpesvirus 5 [16] = assay: Antiviral activity against Cytomegalovirus AD169 infected in HEL cells assessed as inhibition of virus-induced cytopathicity; format: functional, organism-based
Felid alphaherpesvirus 1 = assay: Antiviral activity against Feline herpesvirus infected in cat CRFK cells assessed as inhibition of virus-induced cytopathicity; format: functional, organism-based; procedure, shortened: as §1
Human respirovirus 3 = assay: Antiviral activity against parainfluenza virus 3 infected in African green monkey Vero cells assessed as inhibition of virus-induced cytopathicity; format: functional, organism-based; procedure, shortened: as §1
Plasmodium falciparum [17] = assay: Antiplasmodial activity against chloroquine-resistant asexual erythrocytic stage of Plasmodium falciparum Dd2 assessed as parasite growth inhibition by lactate dehydrogenase assay; format: functional, organism-based; procedure, shortened: as §3
[18] = Selectivity index, ratio of CC50 for cat CRFK cells to IC50 for chloroquine-resistant asexual erythrocytic stage of Plasmodium falciparum Dd2; format: functional
Procedure, shortened: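 Ratio of CRFK CC50 (μM) to Dd2 IC50 […]. CC50 is the 50% cytotoxic concentration in feline kidney CRFK cells, measured as cell viability by colorimetric formazan-based MTS assay. Dd2 IC50 is from the parasite LDH growth-inhibition assay.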

Q: With `Clc1ccnc(N2CCOCC2)n1` as the compound, how does the inhibition (Human betaherpesvirus 5 [1]) read?
A: The inhibition was “inactive”.

Q: And the inhibition (Human alphaherpesvirus 1 [2])?
A: Its inhibition is “inactive”.

Q: And the CC50 [3]?
A: Its CC50 is > 100 µM.

Q: And the inhibition (Human alphaherpesvirus 3)?
A: Its inhibition is “inactive”.

Q: What about the inhibition [4] of the same compound?
A: The inhibition was “inactive”.

Q: What about the solubility [5] of the same compound?
A: Its solubility is 9 µM (≈ 1.8 µg/mL).

Q: And the inhibition (Human alphaherpesvirus 1 [6])?
A: Its inhibition is “inactive”.

Q: What about the inhibition (Influenza A virus) of the same compound?
A: Its inhibition is “inactive”.

Q: And the MCC [7]?
A: Its MCC is > 100 µM.

Q: What about the inhibition (Sindbis virus) of the same compound?
A: The inhibition was “inactive”.

Q: And the inhibition [8]?
A: The inhibition was “inactive”.

Q: And the inhibition (Vaccinia virus)?
A: The inhibition was “inactive”.

Q: And the logD at 24 h [9]?
A: Its logD at 24 h is 0.13.

Q: And the inhibition (Feline coronavirus)?
A: The inhibition was “inactive”.

Q: And the inhibition (Human alphaherpesvirus 2)?
A: Its inhibition is “inactive”.

Q: What about the inhibition [10] of the same compound?
A: Its inhibition is “inactive”.

Q: What about the inhibition [11] of the same compound?
A: The inhibition was “inactive”.

Q: What about the IC50 (Plasmodium falciparum [12]) of the same compound?
A: Its IC50 is 15 µM.

Q: And the inhibition (Coxsackievirus B4 [13])?
A: Its inhibition is “inactive”.

Q: What about the inhibition (Punta Toro virus) of the same compound?
A: Its inhibition is “inactive”.

Q: And the inhibition (Influenza A virus H3N2)?
A: The inhibition was “inactive”.

Q: What about the inhibition (Coxsackievirus B4 [14]) of the same compound?
A: The inhibition was “inactive”.

Q: And the solubility [15]?
A: The solubility was 12.1 µM (≈ 2.42 µg/mL).

Q: And the inhibition (Human betaherpesvirus 5 [16])?
A: The inhibition was “inactive”.

Q: And the inhibition (Felid alphaherpesvirus 1)?
A: Its inhibition is “inactive”.

Q: What about the inhibition (Human respirovirus 3) of the same compound?
A: The inhibition was “inactive”.

Q: With `Clc1ccc2c(NCCCNc3nccc(N4CCOCC4)n3)ccnc2c1` as the compound, how does the inhibition (Human betaherpesvirus 5 [1]) read?
A: The inhibition was “inactive”.

Q: What about the inhibition (Human alphaherpesvirus 1 [2]) of the same compound?
A: The inhibition was “inactive”.

Q: What about the CC50 [3] of the same compound?
A: Its CC50 is > 100 µM.

Q: What about the inhibition (Human alphaherpesvirus 3) of the same compound?
A: Its inhibition is “inactive”.

Q: What about the inhibition [4] of the same compound?
A: The inhibition was “inactive”.

Q: And the solubility [5]?
A: Its solubility is 0.53 µM (≈ 0.211 µg/mL).

Q: And the inhibition (Human alphaherpesvirus 1 [6])?
A: The inhibition was “inactive”.

Q: And the inhibition (Influenza A virus)?
A: The inhibition was “inactive”.

Q: What about the MCC [7] of the same compound?
A: The MCC was > 100 µM.

Q: What about the inhibition (Sindbis virus) of the same compound?
A: The inhibition was “inactive”.

Q: What about the inhibition [8] of the same compound?
A: Its inhibition is “inactive”.

Q: And the inhibition (Vaccinia virus)?
A: The inhibition was “inactive”.

Q: And the logD at 24 h [9]?
A: The logD at 24 h was 0.257.

Q: What about the inhibition (Feline coronavirus) of the same compound?
A: The inhibition was “inactive”.

Q: And the inhibition (Human alphaherpesvirus 2)?
A: The inhibition was “inactive”.

Q: What about the IC50 (Plasmodium falciparum [17]) of the same compound?
A: Its IC50 is 0.158 µM.

Q: What about the inhibition [10] of the same compound?
A: The inhibition was “inactive”.

Q: What about the “Ratio CC50/IC50” value [18] of the same compound?
A: The value was >632.

Q: And the inhibition [11]?
A: The inhibition was “inactive”.

Q: And the IC50 (Plasmodium falciparum [12])?
A: Its IC50 is 0.055 µM.

Q: What about the inhibition (Coxsackievirus B4 [13]) of the same compound?
A: The inhibition was “inactive”.

Q: What about the inhibition (Punta Toro virus) of the same compound?
A: Its inhibition is “inactive”.

Q: What about the inhibition (Influenza A virus H3N2) of the same compound?
A: Its inhibition is “inactive”.

Q: What about the inhibition (Coxsackievirus B4 [14]) of the same compound?
A: Its inhibition is “inactive”.

Q: What about the solubility [15] of the same compound?
A: The solubility was 0.95 µM (≈ 0.379 µg/mL).

Q: And the inhibition (Human betaherpesvirus 5 [16])?
A: Its inhibition is “inactive”.

Q: What about the inhibition (Felid alphaherpesvirus 1) of the same compound?
A: Its inhibition is “inactive”.

Q: And the inhibition (Human respirovirus 3)?
A: The inhibition was “inactive”.

Q: For `Clc1ccc2c(NCCCCCCCCCCCCNc3nccc(Cl)n3)ccnc2c1`, which inhibition (Human betaherpesvirus 5 [1]) is on record?
A: The inhibition was “inactive”.

Q: And the inhibition (Human alphaherpesvirus 1 [2])?
A: The inhibition was “inactive”.

Q: What about the CC50 [3] of the same compound?
A: Its CC50 is 19 µM.

Q: What about the inhibition (Human alphaherpesvirus 3) of the same compound?
A: The inhibition was “inactive”.

Q: And the inhibition [4]?
A: The inhibition was “inactive”.

Q: And the solubility [5]?
A: Its solubility is 0.05 µM (≈ 0.0237 µg/mL).

Q: What about the inhibition (Human alphaherpesvirus 1 [6]) of the same compound?
A: Its inhibition is “inactive”.

Q: And the inhibition (Influenza A virus)?
A: Its inhibition is “inactive”.

Q: And the MCC [7]?
A: Its MCC is 20 µM.

Q: And the inhibition (Sindbis virus)?
A: The inhibition was “inactive”.

Q: And the inhibition [8]?
A: Its inhibition is “inactive”.

Q: And the inhibition (Vaccinia virus)?
A: Its inhibition is “inactive”.

Q: And the logD at 24 h [9]?
A: The logD at 24 h was 2.59.

Q: What about the inhibition (Feline coronavirus) of the same compound?
A: Its inhibition is “inactive”.

Q: What about the inhibition (Human alphaherpesvirus 2) of the same compound?
A: Its inhibition is “inactive”.

Q: What about the inhibition [10] of the same compound?
A: Its inhibition is “inactive”.

Q: And the inhibition [11]?
A: Its inhibition is “inactive”.

Q: What about the IC50 (Plasmodium falciparum [12]) of the same compound?
A: The IC50 was 4.31 µM.

Q: And the inhibition (Coxsackievirus B4 [13])?
A: The inhibition was “inactive”.

Q: What about the inhibition (Punta Toro virus) of the same compound?
A: Its inhibition is “inactive”.

Q: What about the inhibition (Influenza A virus H3N2) of the same compound?
A: The inhibition was “inactive”.

Q: What about the inhibition (Coxsackievirus B4 [14]) of the same compound?
A: The inhibition was “inactive”.

Q: What about the solubility [15] of the same compound?
A: The solubility was 19.4 µM (≈ 9.2 µg/mL).

Q: And the inhibition (Human betaherpesvirus 5 [16])?
A: The inhibition was “inactive”.

Q: What about the inhibition (Felid alphaherpesvirus 1) of the same compound?
A: The inhibition was “inactive”.

Q: What about the inhibition (Human respirovirus 3) of the same compound?
A: The inhibition was “inactive”.

Q: With `C[C@H]1[C@H](OC(=O)CCC(=O)O)O[C@@H]2O[C@@]3(C)CC[C@H]4[C@H](C)CC[C@@H]1[C@@]24OO3` [ARTESUNATE] as the compound, how does the IC50 (Plasmodium falciparum [12]) read?
A: Its IC50 is 0.0063 µM.
